A word on the pIC50: it is the negative decadic logarithm of the IC50, by convention in mol/L. Broadly, the IC50 is the concentration that inhibits the measured activity by half.

Experimental findings from ChEMBL document CHEMBL4261536, “Encapsulation of nor-β-lapachone into poly(d,l)-lactide-co-glycolide (PLGA) microcapsules: full characterization, computational details and cytotoxic activity against human cancer cell lines” (Medchemcomm, 2017) are described below.

Assay [1] has as its system DU-145. The assay can be described thus: Cytotoxicity against human DU145 cells assessed as decrease in cell viability after 72 hrs by MTT assay. Format: functional, cell-based. As to conditions: DU-145, 72 h. The essentials: (§1)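 Cells grown in RPMI 1640 with 10% FBS and penicillin/streptomycin at 37°C, 5% CO2. Seeded at 0.1×10⁶ cells/well (HCT-116: 0.7×10⁵). After 24 h, drug in DMSO added at […]; controls got DMSO. Exposure 72 h, with prostate lines read at 24, 72 and 96 h. Then MTT (0.5 mg/mL) for 3 h, formazan dissolved in DMSO, A595 expressed as % of control. IC50 by nonlinear regression from three independent experiments in triplicate.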
On the technique in general: Formazan colour is commonly taken as a measure of viable cells.

For assay [2], the system named is OVCAR-8. Kind of assay: Cytotoxicity against human OVCAR8 cells assessed as decrease in cell viability after 72 hrs by MTT assay. It counts as functional, cell-based. As to conditions: OVCAR-8, 72 h. The essentials:
as §1

Assay [3] deals with PC-3M. The assay can be described thus: Cytotoxicity against human PC3M cells assessed as decrease in cell viability after 72 hrs by MTT assay. Format: functional, cell-based. The essentials:
as §1

Assay [4] has as its system PBMC. The assay can be described thus: Cytotoxicity against human PBMC assessed as decrease in cell viability after 72 hrs by Alamar blue assay. Format: cell-based. The essentials: (§2)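 PBMC isolated from healthy volunteers' blood on Ficoll. Kept in RPMI 1640 with 20% FBS; proliferation induced with 3% phytohemagglutinin. Plated at 2×10⁴ cells/well; after 24 h, test material in PBS pH 7.4 added at […], controls got PBS. Treated 72 h, with Alamar Blue added for the final 24 h. Absorbance at 570 and 600 nm as % of control. IC50 by nonlinear regression from three independent experiments in triplicate.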
On the technique in general: Resazurin is reduced to fluorescent resorufin, in cell work by metabolically active cells.

In assay [5] the test system is DU-145. The assay can be described thus: Cytotoxicity against human DU145 cells assessed as decrease in cell viability using compound loaded PLGA microcapsule after 24 hrs by MTT assay. Format: functional, cell-based. The essentials: (§3)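 Drug-loaded PLGA microparticles suspended in PBS pH 7.4 and added at […], 24 h after seeding at 0.1×10⁶ cells/well (HCT-116: 0.7×10⁵). Medium RPMI 1640 with 10% FBS, 37°C, 5% CO2. Incubated 72 h, with DU145, PC3 and PC3M read at 24, 72 and 96 h. MTT 0.5 mg/mL for 3 h, formazan in DMSO, A595 as % of control. IC50 by nonlinear regression, three independent experiments in triplicate.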

Assay [6] concerns PC-3M. Kind of assay: Cytotoxicity against human PC3M cells assessed as decrease in cell viability after 96 hrs by MTT assay. It counts as functional, cell-based. The essentials:
as §1

The test system of assay [7] is HCT-116. Kind of assay: Cytotoxicity against human HCT116 cells assessed as decrease in cell viability using compound loaded PLGA microcapsule after 72 hrs by MTT assay. Format: functional, cell-based. As to conditions: HCT-116, 72 h. The essentials:
as §3

For assay [8], the system named is DU-145. Kind of assay: Cytotoxicity against human DU145 cells assessed as decrease in cell viability using compound loaded PLGA microcapsule after 72 hrs by MTT assay. It counts as functional, cell-based. As to conditions: DU-145, 72 h. The essentials: as §3
The test system of assay [9] is PC-3M. Kind of assay: Cytotoxicity against human PC3M cells assessed as decrease in cell viability using compound loaded PLGA microcapsule after 96 hrs by MTT assay. It counts as functional, cell-based. The essentials: as §3
In assay [10] the test system is PBMC. The assay can be described thus: Cytotoxicity against human PBMC assessed as decrease in cell viability using compound loaded PLGA microcapsule after 72 hrs by Alamar blue assay. Format: cell-based. In outline: as §2
The subject of assay [11] is PC-3. Kind of assay: Cytotoxicity against human PC3 cells assessed as decrease in cell viability using compound loaded PLGA microcapsule after 72 hrs by MTT assay. It counts as functional, cell-based. The conditions noted are these: PC-3, 72 h. The essentials:
as §3

Assay [12] relates to PC-3M. The assay can be described thus: Cytotoxicity against human PC3M cells assessed as decrease in cell viability using compound loaded PLGA microcapsule after 24 hrs by MTT assay. It counts as functional, cell-based. The essentials:
as §3

Assay [13] deals with SF-295. The assay can be described thus: Cytotoxicity against human SF295 cells assessed as decrease in cell viability using compound loaded PLGA microcapsule after 72 hrs by MTT assay. It counts as functional, cell-based. As to conditions: SF-295, 72 h. The essentials: as §3
Assay [14] deals with OVCAR-8. Kind of assay: Cytotoxicity against human OVCAR8 cells assessed as decrease in cell viability using compound loaded PLGA microcapsule after 72 hrs by MTT assay. As to conditions: OVCAR-8, 72 h. It counts as functional, cell-based. The essentials: as §3
The test system of assay [15] is DU-145. Kind of assay: Cytotoxicity against human DU145 cells assessed as decrease in cell viability using compound loaded PLGA microcapsule after 96 hrs by MTT assay. It counts as functional, cell-based. The essentials:
as §3

Assay [16] concerns PC-3M. The assay can be described thus: Induction of morphological changes in human PC3M cells at 11.2 uM after 24 to 72 hrs by hematoxylin/eosin staining-based light microscopic method. It counts as functional, cell-based. The essentials:
(§4)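 PC3M cells exposed to free or PLGA-encapsulated drug, then stained with hematoxylin/eosin and examined by light microscopy (400×) after 24, 48 and 72 h.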

Assay [17] deals with HCT-116. The assay can be described thus: Cytotoxicity against human HCT116 cells assessed as decrease in cell viability after 72 hrs by MTT assay. As to conditions: HCT-116, 72 h. It counts as functional, cell-based. In outline:
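After 24 h, drug in DMSO added at […]; controls got DMSO. Exposure 72 h, with prostate lines read at 24, 72 and 96 h. Then MTT (0.5 mg/mL) for 3 h, formazan dissolved in DMSO, A595 expressed as % of control. IC50 by nonlinear regression from three independent experiments in triplicate.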

The subject of assay [18] is PC-3M. Kind of assay: Induction of morphological changes in human PC3M cells at 5.4 uM using compound loaded PLGA microcapsule after 24 to 72 hrs by hematoxylin/eosin staining-based light microscopic method. Format: functional, cell-based. The essentials:
as §4

In assay [19] the test system is PC-3. Kind of assay: Cytotoxicity against human PC3 cells assessed as decrease in cell viability after 96 hrs by MTT assay. It counts as functional, cell-based. In outline: as §1
The subject of assay [20] is PC-3M. The assay can be described thus: Cytotoxicity against human PC3M cells assessed as decrease in cell viability using compound loaded PLGA microcapsule after 72 hrs by MTT assay. It counts as functional, cell-based. The essentials:
as §3

The subject of assay [21] is PC-3. Kind of assay: Cytotoxicity against human PC3 cells assessed as decrease in cell viability after 72 hrs by MTT assay. The conditions noted are these: PC-3, 72 h. Format: functional, cell-based. The essentials:
as §1

For assay [22], the system named is DU-145. Kind of assay: Cytotoxicity against human DU145 cells assessed as decrease in cell viability after 24 hrs by MTT assay. Format: functional, cell-based. The essentials:
as §1

Assay [23] concerns PC-3. The assay can be described thus: Cytotoxicity against human PC3 cells assessed as decrease in cell viability after 24 hrs by MTT assay. Format: functional, cell-based. The essentials:
as §1

In assay [24] the test system is PC-3M. Kind of assay: Cytotoxicity against human PC3M cells assessed as decrease in cell viability after 24 hrs by MTT assay. It counts as functional, cell-based. In outline: as §1
The subject of assay [25] is DU-145. Kind of assay: Cytotoxicity against human DU145 cells assessed as decrease in cell viability after 96 hrs by MTT assay. Format: functional, cell-based. The essentials: as §1
Assay [26] concerns SF-295. Kind of assay: Cytotoxicity against human SF295 cells assessed as decrease in cell viability after 72 hrs by MTT assay. Format: functional, cell-based. As to conditions: SF-295, 72 h. In outline:
as §1

Assay [27] relates to PC-3. Kind of assay: Cytotoxicity against human PC3 cells assessed as decrease in cell viability using compound loaded PLGA microcapsule after 96 hrs by MTT assay. Format: functional, cell-based. The essentials: as §3
In assay [28] the test system is PC-3. The assay can be described thus: Cytotoxicity against human PC3 cells assessed as decrease in cell viability using compound loaded PLGA microcapsule after 24 hrs by MTT assay. It counts as functional, cell-based. The essentials:
as §3

pIC50: −log10 of the molar value. ≈ marks a conversion by molar mass, not a printed value. Calls of active or inactive are those of the source. The rule behind the calls is not given here.

`COc1cccc2c1C(=O)c1c(O)c3c(c(O)c1C2=O)C[C@@](O)(C(=O)CO)C[C@@H]3O[C@H]1C[C@H](N)[C@H](O)[C@H](C)O1` [DOXORUBICIN]: the pIC50 in the assay on DU-145 [1] was 6.82; in the assay on OVCAR-8 [2] it was 6.21; in the assay with PC-3M [3], 6.43.

For the compound `CC1(C)CC2=C(O1)c1ccccc1C(=O)C2=O` [NOR-BETA-LAPACHONE], the pIC50 was 5.00 in the assay with PBMC [4]; 5.13 in the assay on HCT-116 [7]; 5.62 with DU-145 [8]; 5.00 in the assay on PBMC [10]; 5.86 with DU-145 [1]; 5.73 with PC-3 [11]. For the same compound, the negative-log IC50 (pIC50) with SF-295 [13] is 5.13; in the assay on OVCAR-8 [14], 4.86; in the assay on HCT-116 [17] it was 5.80; in the assay with PC-3M [20], 5.34; in the assay with PC-3 [21], 5.84; with OVCAR-8 [2] it was 5.59. For the same compound, the figures for the negative-log IC50 (pIC50) in the assay with SF-295 [26] and with PC-3M [3] were 5.84 and 5.05, respectively. Moreover, the result in the assay on DU-145 [5], in the assay with DU-145 [15], with PC-3M [16], in the assay on PC-3M [18], in the assay with PC-3 [19] and in the assay on DU-145 [22] was Active. Besides, the result in the assay on PC-3 [23], with DU-145 [25], in the assay on PC-3 [27] and with PC-3 [28] was Active. Also, the IC50 was found to be 1.79 µg/mL (≈ 7.83 µM) in the assay on PC-3M [6], 1.4 µg/mL (≈ 6.14 µM) in the assay on PC-3M [9], 2.44 µg/mL (≈ 10.7 µM) with PC-3M [12] and 1.89 µg/mL (≈ 8.27 µM) in the assay with PC-3M [24].
